High-throughput results as filed in PubChem.
Neddyl block: cullin neddylation inhibition; P61081+Q13564; TR-FRET cullin neddylation, biochemical; calls only at 25 µM; hit rate 0.58% among 360,000; in the data active = inhibition above about 36%
MT1-MMP act inh: blocks activation of human MT1-MMP; HT1080 RFP-PRO-GFP cells, GFP/RFP ratio fluorescence, overnight; percent of plate control window, DMSO zero; hit rate 0.061% among 360,000; P50281; GFP/RFP ratio change, % at 20 µM;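 active = GFP/RFP ratio change of at least 30% with cell ATP level not reduced by more than half and red fluorescence within 50% of control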
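Read-out: GFP/RFP fluorescence ratio; Test system: RFP-PRO-GFP reporter HT1080 cells; Compound dosing: single-point 20 µM compound, 1% DMSO; Times: overnight compound exposure at 37 °C.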
SKN-1 block: C. elegans SKN-1 inhibition | C. elegans VP596 Pgst-4::GFP/RFP ratio, acrylamide-induced, 24 h | inhibition, % at 21.8 µM | hit rate 0.49% among 360,000 | AID 624304;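 active = interference check ratio from 0.5 to 1.5 plus GFP to RFP signal ratio inhibition reaching or exceeding a fixed threshold, cut at about 30% in these data, passing the limit was not always enough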
Tn7 DDE FP: disrupts Tn7 cyclic peptide binding to fibrin D-Dimer-E complex | P02675 | FP displacement of FITC-Tn7 peptide from fibrin DD(E); 0% = median of compound wells per plate | inhibition, % at 8.3 µM | hit rate 0.13% among 370,000 | AID 720508;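 active = inhibition above the mean of compounds falling within the control limits plus 3 SD of them, cut at about 14% in these data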;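 also: 0% = plate median of compound wells and 100% = 10 µM Aha-Tn7 peptide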
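Assay system: Fibrin-DD(E) protein isolated from polymerized human fibrin clots; read-out basis: percent inhibition; medium: Tris/NaCl/CaCl2 buffer, pH 7.8; signal: FP measurement; incubation: 10 min plus 3 h, room temperature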
Tn6 DDE FP: DD(E)-Tn6 binding inhibition, primary FP screen. P02675. Fibrin DD(E) TRITC-Tn6 fluorescence polarization displacement. inhibition, % at 8.3 µM. hit rate 0.21% among 370,000. AID 720509;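 active = inhibition above a per-campaign cutoff: mean of compounds within control limits plus 3 SD, cut at about 15% in these data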;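 also: 0% = median of all compound wells on the plate and 100% = blocking peptide control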
proKLK7 act: activators of human kallikrein-7 zymogen | P49862 | purified proKLK7, EDANS-DABCYL substrate fluorescence; 100% is mature enzyme control, 0% vehicle | activation, % at 7 µM | hit rate 0.9% among 370,000;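 active = activation above the mean of all tested compounds plus 3 SD, computed per campaign excluding outliers beyond control limits, cut at about 13% in these data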
Target sequence (P49862 whole entry, looked up): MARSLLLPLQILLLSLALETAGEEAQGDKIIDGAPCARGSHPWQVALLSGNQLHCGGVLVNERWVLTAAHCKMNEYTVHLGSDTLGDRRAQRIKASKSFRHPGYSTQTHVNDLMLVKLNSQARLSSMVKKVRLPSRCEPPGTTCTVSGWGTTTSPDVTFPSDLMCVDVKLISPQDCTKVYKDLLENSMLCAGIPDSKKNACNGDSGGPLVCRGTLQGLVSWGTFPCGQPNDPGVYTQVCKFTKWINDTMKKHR
proKLK7 act conf: confirmation of human kallikrein-7 zymogen activators | shares compounds with proKLK7 act | purified proKLK7, EDANS-DABCYL substrate fluorescence; scaled: vehicle 0, mature enzyme 100 | activation, % at 7 µM | hit rate 68% among 3,200 | AID 686949;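 active = activation, as change over the incubation, above the mean of all tested compounds plus 3 SD, cut at about 13% in these data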
EDANS-DABCYL int: optically interferes with EDANS-DABCYL signal, flagging KLK7 hits | EDANS-DABCYL substrate fluorescence interference, no enzyme, 4 h; solvent 0%, active enzyme control 100% | AID 686952 | hit rate 80% among 3,200 | activation, % at 7 µM | shares compounds with proKLK7 act;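 active = activation above the all-compound mean plus 3 SD, ignoring values outside control-based bounds, cut at about 4.8% in these data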;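 also: value is the 4 h activation minus the activation read at time zero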
K7 EDANS ctr: EDANS fluorescence interference in dose response, no enzyme. hit rate 20% among 250. EC50, µM. AID 720493. shares compounds with proKLK7 act. EDANS-DABCYL peptide fluorescence interference;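 active = compounds that raise the fluorescence signal in this interference counterscreen, with EC50 at or below 10 µM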;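 also: intact quenched peptide substrate alone read at 355 nm excitation and 520 nm emission; signal is fluorescence gain from T0 to T4 after four hours at room temperature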
* marks the source's active call; other numbers are inactive results; i = inactive; . = no result shown. In the library only some 2.2% were active in any assay of this set; here they are far more common.

SMILES	Neddyl block	MT1-MMP act inh	SKN-1 block	Tn7 DDE FP	Tn6 DDE FP	proKLK7 act	proKLK7 act conf	EDANS-DABCYL int	others
Cc1ccc(C(=S)NCS(=O)(=O)c2ccc(C)cc2)cc1	i	-0.6	-10.3	4.2	1.5	-0.2	.	.
CCOc1ccc(C(=O)Nc2ccc(N3CCN(C)CC3)cc2)cc1	i	-1.5	-8.5	-0.8	-13.3	0.2	.	.
Cc1ccc(C2C3=C(CC(C)(C)CC3=O)N(CCN3CCOCC3)C3=C2C(=O)CC(C)(C)C3)cc1	.	-5.0	-12.2	1.1	1.0	16.9*	7.8	10.2*
CC(Cc1ccccc1)N1CCCC1=O (stereo not drawn)	i	1.8	-6.6	1.2	-0.1	0.1	.	.
CCn1nc(C)c(NC(=O)/C=C/c2cnn(C)c2)c1C	i	2.8	-3.3	-2.1	6.7	-0.6	.	.
CCCNC(=O)COC(=O)c1cc2c(=O)n3ccccc3nc2s1	.	2.8	6.0	3.9	-5.8	20.4*	73.2*	85.9*
Cc1cc(=O)oc2c3c(cc(OCC(=O)NCC(=O)N[C@H](C(=O)O)C(C)C)c12)OC(C)(C)CC3	.	-1.8	-13.2	-2.6	3.3	42.6*	61.7*	72.1*
Cc1c(Cc2ccccc2)c(=O)oc2c(CN(C)C)c(O)c(Cl)cc12	i	3.8	29.2	2.1	-3.6	48.4*	67.9*	67.3*
CCOC(=O)C(C)c1nc2ccccc2[nH]c1=O (stereo not drawn)	i	1.2	-1.0	-2.3	4.3	-1.3	.	.
NC(=O)C1CCCN(C(=S)NCc2ccc3c(c2)OCO3)C1 (stereo not drawn)	i	-0.3	-3.0	-1.1	8.6	-0.7	.	.
COc1ccc2cc3cc(C(=O)NCc4cccnc4)oc3nc2c1	.	11.8	-2.9	-4.4	-3.9	45.5*	53.6*	53.4*
Cc1nn(-c2ccccc2)c(N2CCCCC2)c1/C=N/NC(=O)c1ccncc1	i	1.5	19.5	-0.4	-10.6	0.6	.	.
CN(Cc1cnc2nc(N)nc(N)c2n1)c1ccc(C(=O)NC(CCC(=O)O)C(=O)O)c2ccccc12 (stereo not drawn)	i	-11.8	12.3	-5.1	-5.4	19.0*	2.2	3.4
OCc1ccccc1-c1cccc2nccn12	i	-12.2	20.2	.	.	.	.	.
Cc1ccc(S(=O)(=O)NC(CC(C)C)C(=O)Oc2ccc3c4c(c(=O)oc3c2)CCC4)cc1 (stereo not drawn)	.	-0.4	3.7	3.8	-3.5	49.3*	89.8*	77.3*
Cc1c(NC(=O)C2CCCN2S(=O)(=O)c2ccc(Cl)cc2)c(=O)n(-c2ccccc2)n1C (stereo not drawn)	i	-5.4	-1.0	0.3	-3.9	0.1	.	.
CCN(CC)Cc1c(O)ccc2c(C)c(CC(=O)OC)c(=O)oc12	.	4.0	1.3	2.6	7.3	58.3*	64.9*	67.1*
CCCOC(=O)c1ccc(Oc2coc3c(CN(CC)CC)c(O)ccc3c2=O)cc1	.	7.8	-3.9	-1.0	1.9	59.7*	-64.7	47.6*
COc1ccc(-c2cc(=O)oc3cc(OC(=O)C4CCCCC4)c(Cl)cc23)cc1	.	-9.9	10.0	2.9	1.2	63.5*	63.8*	37.3*	K7 EDANS ctr=>69.5
CCOC(=O)[C@H]1[C@H]2COc3ccc(Cl)cc3[C@@H]2N2C(=O)c3ccc(C)cc3NC(=O)[C@@]12C	i	-6.1	-3.5	3.6	0.9	0.3	.	.
CCCCOC(=O)c1ccc(OC(=O)N2CCOCC2)cc1	i	-3.2	8.3	5.5	0.1	-0.1	.	.
Cc1cc(=O)oc2c(CN3CCN(CCO)CC3)c(O)ccc12	.	2.2	20.5	4.7	-3.9	119.9*	65.4*	68.5*
Cc1ccccc1C(=O)Nc1ccccn1	i	3.4	-12.3	1.1	-8.1	-0.1	.	.
Cc1c(C)c2c(OCC(=O)N3CCC(O)CC3)cc3c(c2oc1=O)CCC(C)(C)O3	.	-0.1	4.8	0.4	9.7	41.8*	68.7*	72.9*
